From PubChem BioAssay
Shown are actives, neighbours in structure and some others; about 29% of the full set was active somewhere.
CYP2C19 activ – cytochrome P450 2C19 (human) activation. P33261. recombinant CYP2C19, luciferin-H EGE luminescence; hits give high values; 0 = fully inhibited enzyme, 1 = untreated enzyme. activation factor at 5 µM. 96,000 tested, under 10 active. AID 1025;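 active = activation factor of at least 2 at 5 µM in the primary screen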;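 also: 0 = wells with 2.5 mM tranylcypromine and 1 = vehicle-only wells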
CYP2C19 inh – blocks human cytochrome P450 2C19; actives 21% (n = 96,000); CYP2C19 Supersomes, luciferin-H EGE luminescence, 30 min; P33261; inhibition, % at 5 µM;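 active = CYP2C19 inhibition above a set limit at 5 µM in the primary screen, cut at about 50% in these data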;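 also: plate controls were negative control wells for no effect and 2.5 mM tranylcypromine positive control for full effect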
CYP2C9 activ – CYP2C9 (human) activation. actives 1.4% (n = 96,000). AID 1024. activation factor at 5 µM. recombinant CYP2C9, luciferin-H conversion, luminescence; hits give high values; factor 1 = untreated enzyme, 0 = blocked. P11712;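 active = activation factor of 2 or more for CYP2C9 at a 5 µM dose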;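 also: 0 = sulfaphenazole-blocked wells and 1 = vehicle-only wells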
Target sequence (P11712 whole entry, looked up): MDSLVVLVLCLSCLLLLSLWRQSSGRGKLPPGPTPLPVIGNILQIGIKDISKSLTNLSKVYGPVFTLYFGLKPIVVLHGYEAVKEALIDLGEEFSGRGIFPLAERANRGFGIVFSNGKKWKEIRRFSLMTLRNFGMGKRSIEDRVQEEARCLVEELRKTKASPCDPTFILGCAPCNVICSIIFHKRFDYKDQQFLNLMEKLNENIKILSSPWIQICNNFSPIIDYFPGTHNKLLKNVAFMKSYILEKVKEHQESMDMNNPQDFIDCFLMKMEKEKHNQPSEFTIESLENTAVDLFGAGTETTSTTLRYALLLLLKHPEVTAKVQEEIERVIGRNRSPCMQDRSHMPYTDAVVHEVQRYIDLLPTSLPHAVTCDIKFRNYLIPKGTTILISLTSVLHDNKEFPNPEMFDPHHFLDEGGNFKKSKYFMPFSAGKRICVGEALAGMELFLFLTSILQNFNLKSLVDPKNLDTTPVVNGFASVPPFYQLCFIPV
Ecoli tolC – E. coli tolC mutant growth inhibition; E. coli BW25113 tolC mutant growth, OD615; growth inhibition, % at 10 µM (by protocol); actives 2.2% (n = 65,000); AID 573;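 active = growth inhibition at or above a cutoff equal to the mean over every tested compound plus 3 SD, cut at about 60% in these data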;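 also: growth measured after 20 h incubation at 37 °C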
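Material: E. coli BW25113 ΔtolC::kan, tolC deletion mutant strain. Measure: percent growth inhibition. Schedule: 37 °C, 20 h exposure. Doses: single-point testing at 10 µM. Signal: A615 absorbance measurement. Buffer or medium: kanamycin-containing LB broth (50 µg/mL).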
E coli WT exp – blocks growth of wild type E. coli BW25113; OD600 absorbance; growth inhibition, % at 100 µM; actives 0.15% (n = 98,000); AID 710;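 active = growth inhibition above about 50% at one test dose, limit read from the data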;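 also: growth measured after 20 h incubation at 37 °C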
CYP2C9 inhib – inhibitors of human CYP2C9; actives 20% (n = 96,000); P11712; inhibition, % at 5 µM; CYP2C9 Supersomes, luciferin-H conversion, luminescence;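 active = blocking of liver enzyme CYP2C9 beyond about 50% at 5 µM, limit read from the data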
Numbers without * were called inactive; / = no result shown.

SMILES | CYP2C19 activ | CYP2C19 inh | CYP2C9 activ | Ecoli tolC | E coli WT exp | CYP2C9 inhib
Cc1cc(C)c(OCCCCn2cnc3ccccc3c2=O)c(C)c1 | 0.9 | 9.2 | 0.7 | / | -8.0 | 28.3
COc1ccc(Nc2ncccc2C(=O)NCc2ccccc2)cc1 | 0.2 | 84.5* | 0.2 | / | -1.0 | 78.9*
CCn1c(SCC(=O)Nc2nccs2)nnc1-c1ccc(S(=O)(=O)N2CCCCCC2)cc1 | 0.8 | 17.4 | 0.5 | / | -5.0 | 51.5*
Cc1cccc(Nc2ncnc3ccccc23)c1 | 0.4 | 59.3* | 0.5 | 7.7 | 15.0 | 45.8
CCOc1cc(-c2ccc(N)c(OCC)c2)ccc1N | 0 | 98.1* | 0.1 | 8.2 | 2.0 | 91.1*
Cc1noc(C)c1C(=O)NCCCc1ccccc1 | 0.5 | 53.0* | 0.5 | -8.7 | 0.0 | 52.6*
O=C1c2ccccc2C(=O)N1CCCC(=O)N1CCc2ccccc21 | 0.7 | 27.5 | 1.4 | -5.2 | 0.0 | -40.8
CSC1=NCCN1C(=O)c1cccc(Br)c1 | 0.9 | 12.0 | 1 | -14.0 | -8.0 | 3.9
COc1ccc2c(c1)CCc1c(C(=O)NCc3ccco3)noc1-2 | 0.4 | 62.4* | 1.4 | 7.6 | -6.0 | -40.8
COc1ccc(CNc2nc3nc4c(c(=O)n3[nH]2)CCC4)cc1 | 1 | -1.3 | 0.8 | / | -7.0 | 16.6
Cc1nc(C)c(NC(=O)N2CCc3ccccc32)cc1NC(=O)N1CCc2ccccc21 | 0.5 | 52.4* | 0.2 | -2.0 | -5.0 | 76.7*
Cc1c(Cl)cccc1-n1nnnc1-c1cccs1 | 0 | 95.8* | 0.7 | -0.4 | -11.0 | 26.5
COc1ccc(NS(=O)(=O)c2cccc(-c3nnc4n3CCCCC4)c2)cc1 | 0.6 | 43.7 | 0.2 | 7.0 | 4.0 | 82.5*
COc1ccccc1CN(C(=O)Cc1cccs1)C(C(=O)NC1CCCC1)c1ccncc1 (stereo not given) | 0.2 | 76.9* | 0.5 | / | 4.0 | 49.9
C=CCn1c(NCCO)nc2sc3c(c2c1=O)CCC3 | 0.9 | 13.1 | 0.9 | -1.2 | -2.0 | 9.4
CCCNC(=O)NC(=O)COC(=O)c1ccc(OC)c(S(=O)(=O)N2CCCc3ccccc32)c1 | 0.6 | 37.0 | 0 | 50.4 | -11.0 | 95.2*
CCOc1ccc(S(=O)(=O)NCCC(=O)NCc2ccco2)cc1 | 1.1 | -14.7 | 1.8 | / | -3.0 | -75.8
Cc1ccc(-c2nc(SCC(=O)NCCN3C(=O)CSC3=O)[nH]c2-c2ccc(C)cc2)cc1 | 1 | -1.3 | 0.4 | / | -2.0 | 64.5*
COC1=C(OC)c2ccccc2C(C(=O)O)N/C1=C(/C)Nc1ccncc1 (stereo not given) | 1 | 0.1 | 1.1 | -13.0 | -13.0 | -11.2
Cc1nn(-c2ccccc2)c2sc(C(=O)C(C#N)c3ccccn3)cc12 (stereo not given) | 0.9 | 8.7 | 0.6 | 3.5 | / | 36.9
COC(=O)C1=C(C)NC(C)=C(C(=O)OC)C1c1ccc(OC(=O)c2ccco2)cc1 | 0.9 | 12.2 | 0.4 | -2.2 | -3.0 | 56.7*
Cc1ccc(-n2ncc3c(=O)n(Cc4ccccn4)cnc32)cc1C | 1 | -0.1 | 0.9 | -14.8 | 6.0 | 8.2
CCOC(=O)c1oc2ccc(S(=O)(=O)n3nc(-c4ccc(C)cc4)cc3N)cc2c1C | 0.5 | 48.0 | 0 | / | -10.0 | 96.4*
C/C(CC(=O)NCc1ccco1)=N\NC(=O)C(c1ccccc1)c1ccccc1 | 0.9 | 5.9 | 0.5 | / | 1.0 | 50.8*
O=C(Nc1nc(-c2ccc(Cl)cc2)cs1)c1cccnc1 | 0.4 | 61.0* | 0.6 | / | 2.0 | 39.5
SMILES | CYP2C19 activ | CYP2C19 inh | CYP2C9 activ | Ecoli tolC | E coli WT exp | CYP2C9 inhib
CCOCCCNC(=O)C1CCCN1S(=O)(=O)c1ccc(Cl)cc1 (stereo not given) | 1 | -2.9 | 1.3 | -5.2 | 6.0 | -32.1
Cc1ccc(S(=O)(=O)c2cccc(S(=O)(=O)N3CCOCC3)c2)cc1S(=O)(=O)N1CCOCC1 | 0.9 | 14.6 | 1.4 | / | -7.0 | -41.7
Cc1ccc(C(=O)N(c2ccccc2)C2CC(C)N(C(=O)c3ccco3)c3ccccc32)cc1 (stereo not given) | 0.5 | 52.0* | 0.1 | / | -6.0 | 94.1*
Cc1ccc(CS(=O)(=O)Cc2ccc(C(=O)NCc3ccccn3)o2)cc1 | 0.9 | 12.2 | 1 | 3.8 | -2.0 | 2.9
Fc1ccccc1N1CCN(c2cnc3ccccc3n2)CC1 | 0.7 | 25.4 | 0.9 | / | -4.0 | 8.0
COc1ccc(-c2nc(CS(=O)CC(=O)N3CCCC3)c(C)o2)cc1 (stereo not given) | 0.8 | 21.3 | 0.3 | -17.1 | 0.0 | 70.6*
CCOC(=O)c1c(NC(=O)CSc2nnc(CNc3ccc(OC)cc3)n2C)sc(C)c1C | 0.7 | 31.9 | 0.2 | 23.6 | -13.0 | 76.9*
CCOC(=O)c1c(C)n(-c2ccc(OC)cc2)c2c(C/C(C)=N/O)c(Br)c(OC)c(O)c12 | 0.9 | 8.7 | 0.9 | / | -6.0 | 7.6
COC(=O)c1ccc(C(=O)OC)c(NC(=O)CSc2nnc(-c3ccccc3Cl)o2)c1 | / | / | / | -10.8 | / | /
CC1(C)CC(=O)c2cc(C(=O)O)c(=O)n(-c3ccccc3)c2C1 | 1.2 | -16.0 | 1.2 | / | -2.0 | -19.1
COc1ccc(N2CCN(Cc3nc4c(c(=O)n(C)c(=O)n4C)n3C(C)C(C)=O)CC2)cc1 (stereo not given) | 0.8 | 15.2 | 0.9 | / | -1.0 | 9.1
COc1ccc(NC(=O)CCc2nc(-c3ccc(C)cc3)no2)cc1Cl | 0.9 | 11.5 | 0.9 | -21.2 | -23.0 | 11.1
O=C(COC(=O)CSCC(=O)N1CCCCC1)NCc1ccc(F)cc1 | 0.5 | 50.8* | 1 | -1.6 | 3.0 | 3.6
COc1ccc(OC)c(NC(=O)C23CCC(C)(C(=O)O2)C3(C)C)c1 (stereo not given) | 0.4 | 60.7* | 2* | -5.8 | -2.0 | -103.2
C=CCn1c(SCC(=O)NC2CCCCC2)nnc1C1CCCCC1 | 1 | 0.3 | 1 | / | -3.0 | 2.9
COc1cccc(Nc2ncnc3nc[nH]c23)c1 | 0.9 | 12.5 | 0.8 | / | 11.0 | 16.3
CCc1nn(-c2cc(Cl)ccc2OC)c2c1C(=O)CCC2 | 0.7 | 34.3 | 0.8 | 1.3 | -3.0 | 16.4
Cc1ccc(C2C3=C(CC(C)(C)CC3=O)Nc3onc(C)c32)cc1 (stereo not given) | 0 | 98.8* | 0.4 | / | -6.0 | 55.9*
CCOC(=O)c1oc2ccccc2c1CSc1nnnn1-c1ccccc1 | 0.8 | 19.9 | 0.6 | 3.2 | -2.0 | 37.0
CC(=O)Nc1ccc(-c2nnc(SCc3c(C)cc(C)cc3C)n2C)cc1 | 1 | 2.1 | 0.8 | / | -20.0 | 15.1
Cc1c(N2C(=O)CSC23C(=O)Nc2ccccc23)c(=O)n(-c2ccccc2)n1C (stereo not given) | 0.8 | 21.9 | 1 | -4.6 | 3.0 | -2.7
C=C(C)COc1ccc(-c2[nH]ncc2-c2ccc(OC)c(OC)c2)c(O)c1 | 0.9 | 9.5 | 0.7 | 91.1* | 2.0 | 33.0
CC(=O)OCc1c(COC(C)=O)[n+](=O)c2ccccc2n1[O-] | 0.9 | 9.0 | 0.9 | 14.2 | 41.0 | 6.1
